From ChEMBL document CHEMBL1143704, “Cyathusals A, B, and C, antioxidants from the fermented mushroom Cyathus stercoreus” (J Nat Prod, 2007)

Legend:
[1] = test system: Radical scavenging activity; test: Antioxidant activity assessed as DPPH radical scavenging activity after 30 mins; type: functional
How it was run: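 10 µL DMSO sample dilutions (DMSO alone as control) added to 190 µL of 1.5 × 10^-4 M ethanolic DPPH radical. Incubated 30 min at 25 °C, then A517 read at steady state. % scavenged = (1 − Atest/Acontrol) × 100. EC50 is the concentration scavenging 50% of the DPPH radical.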

[2] = Antioxidant activity assessed as ABTS radical scavenging activity after 7 mins

SMILES	EC50 [1] [µM]	EC50 [2] [µM]
COc1ccc(O)c(C(C)(C)C)c1.COc1ccc(O)cc1C(C)(C)C [BUTYLATED HYDROXYANISOLE]	97.1	11.7
C/C=C/c1cc2c(c(=O)o1)-c1c(O)c(O)c(OC)c(C=O)c1CO2 [CYATHUSAL A]	41.6	7.86
Cc1c(C)c2c(c(C)c1O)CCC(C)(C(=O)O)O2 (configuration not stated) [TROLOX]	37.6	14.5
C/C=C/c1cc2c(c(=O)o1)-c1c(O)c(O)c(OC)c(C=O)c1C(O)O2 (configuration not stated) [CYATHUSAL B]	46	11.1

Now those with a lower EC50 [1], led by results:

EC50 [1] [µM]	EC50 [2] [µM]	SMILES
28.6	8.36	C/C=C/c1cc2c(c(=O)o1)-c1c(O)c(O)c(OC)c(C=O)c1C(OC)O2 (configuration not stated) [PULVINATAL]
26.6	9.1	C/C=C/c1cc2c(c(=O)o1)-c1c(O)c(O)c(OC)c(C=O)c1C(OC(C)C)O2 (configuration not stated) [CYATHUSAL C]
